According to ChEMBL document CHEMBL4402602, “Discovery of (2R)-N-[3-[2-[(3-Methoxy-1-methyl-pyrazol-4-yl)amino]pyrimidin-4-yl]-1H-indol-7-yl]-2-(4-methylpiperazin-1-yl)propenamide (AZD4205) as a Potent and Selective Janus Kinase 1 Inhibitor” (J Med Chem, 2020):
Converted amounts (≈) assume the structure as drawn. The source made the active and inactive calls. No cut-off for these calls is given here.

Legend:
[1] = target: T1, Tyrosine-protein kinase JAK1 (Homo sapiens, UniProt P23458); assay: Inhibition of recombinant human N-terminal GST-tagged JAK1 (866 to 1154 residues) expressed in insect cells using FITC-labeled C6-KKHTDDGYMPMSPGVA-NH peptide as substrate after 10 mins in presence of 5 mM ATP by caliper mobility shift assay
[2] = target: Tyrosine-protein kinase JAK2 (Homo sapiens, UniProt O60674); assay: Inhibition of recombinant human N-terminal GST-tagged JAK2 (831 to 1132 residues) expressed in insect cells using 5FAM-labeled GEEPLYWSFPAKKK-NH2 peptide as substrate after 10 mins in presence of 5 mM ATP by caliper mobility shift assay
Homo sapiens = organism: Homo sapiens; assay: Selectivity index, ratio of IC50 for inhibition of recombinant human N-terminal GST-tagged JAK2 (831 to 1132 residues) expressed in insect cells using 5FAM-labeled GEEPLYWSFPAKKK-NH2 peptide as substrate after 10 mins in presence of 5 mM ATP by caliper mobility shift assay to IC50 for inhibition of …
[3] = Solubility of compound at pH 7.4; assay type: physicochemical; settings: buffer
[4] = target: T1, Tyrosine-protein kinase JAK1; assay: Inhibition of JAK1 in human NCI-H1975 cells assessed as decrease in STAT3 phosphorylation measured after 1 hr by ELISA; assay type: cell-based
Outline: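 Cellular mode-of-action assay in NCI-H1975 cells measuring inhibition of STAT3 phosphorylation. IC50 values are geometric means of at least two independent experiments.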

[5] = target: Voltage-gated inwardly rectifying potassium channel KCNH2 (Homo sapiens, UniProt Q12809); assay: Inhibition of human ERG
[6] = Solubility of compound at pH 6.5; assay type: physicochemical; settings: buffer
[7] = Solubility of compound in phosphate buffer at pH 7.4 and 37 degree C; assay type: physicochemical
[8] = Octanol-buffer partition coefficient, log D of the compound at pH 7.4 by shake flask method; assay type: physicochemical
[9] = target: Non-receptor tyrosine-protein kinase TYK2 (Homo sapiens, UniProt P29597); assay: Inhibition of TYK2 (unknown origin)
Outline: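 JAK family biochemical kinase assay run at 5 mM ATP. IC50 values are geometric means of at least two independent experiments, SEM within 0.2 log units.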

[10] = target: Vascular endothelial growth factor receptor 3 (Homo sapiens) (UniProt P35916); assay: Inhibition of recombinant human N-terminal GST-tagged FLT4 (800 to end residues) expressed in baculovirus infected Sf21 cells at 1 uM relative to control
Outline: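 Single-point screen at 1 µM across a panel of 293 kinases. Percent inhibition recorded for each kinase.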

[11] = Intrinsic clearance in rat hepatocytes assessed per 10^-6 cells; assay type: ADME, cell-based, Hepatocyte
Outline: (§1)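 Intrinsic clearance measured in fresh hepatocytes from rat, dog and human. Expressed as µL/min per 10⁶ cells.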

[12] = Intrinsic clearance in dog hepatocytes assessed per 10^-6 cells; assay type: ADME, cell-based, Canis lupus familiaris, Hepatocyte; outline: as §1
[13] = Intrinsic clearance in human hepatocytes assessed per 10^-6 cells; assay type: ADME, cell-based, Hepatocyte; outline: as §1
[14] = Apparent permeability across apical to basolateral membrane in human Caco2 cells; assay type: ADME, cell-based; settings: Caco-2
Outline: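 Caco-2 monolayer permeability measured in both directions, apical to basolateral and basolateral to apical. Papp reported for the A-to-B direction.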

[15] = Efflux ratio of apparent permeability across basolateral to apical membrane over apical to basolateral membrane in human Caco2 cells; assay type: ADME, cell-based; settings: Caco-2
Outline: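 Caco-2 monolayer permeability measured in both directions, apical to basolateral and basolateral to apical. Efflux ratio is the B to A Papp divided by the A to B Papp.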

[16] = AUC in Han Wistar rat at 5 mg/kg, iv; assay type: ADME, organism-based; settings: in vivo
Outline: (§2)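 Male Han Wistar rats. Oral dose 10 mg/kg in 0.1% HPMC. Intravenous dose 5 mg/kg in 40% DMA/40% PEG/20% saline. AUC, observed clearance, Vdss, half-life and oral bioavailability derived from plasma exposure.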

[17] = AUC in Han Wistar rat at 10 mg/kg, po; assay type: ADME, organism-based; settings: in vivo; outline: as §2
[18] = Clearance in Han Wistar rat at 5 mg/kg, iv; assay type: ADME, organism-based; settings: in vivo; outline: as §2
[19] = Half life in Han Wistar rat at 5 mg/kg, iv; assay type: ADME, organism-based; settings: in vivo; outline: as §2
[20] = Half life in Han Wistar rat at 10 mg/kg, po; assay type: ADME, organism-based; settings: in vivo; outline: as §2
[21] = AUC in Beagle dog at 10 mg/kg, iv; assay type: ADME, organism-based, Canis lupus familiaris; settings: in vivo
Outline: (§3)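 Male beagle dogs. Oral dose 20 mg/kg in 0.1% HPMC, pH 2. Intravenous dose 10 mg/kg in 20% TEG/D5W. AUC, observed clearance, Vdss, half-life and oral bioavailability derived from plasma exposure.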

[22] = AUC in Beagle dog at 20 mg/kg, po; assay type: ADME, organism-based, Canis lupus familiaris; settings: in vivo; outline: as §3
[23] = Half life in Beagle dog at 10 mg/kg, iv; assay type: ADME, organism-based, Canis lupus familiaris; settings: in vivo; outline: as §3
[24] = Half life in Beagle dog at 20 mg/kg, po; assay type: ADME, organism-based, Canis lupus familiaris; settings: in vivo; outline: as §3
[25] = Volume of distribution at steady state in Beagle dog at 10 mg/kg, iv; assay type: ADME, organism-based, Canis lupus familiaris; settings: in vivo; outline: as §3
[26] = Volume of distribution at steady state in Han Wistar rat at 5 mg/kg, iv; assay type: ADME, organism-based; settings: in vivo, read-out: Vdss; outline: as §2
NCI-H1975 [27] = assay: Antitumor activity against human NCI-H1975 cells harboring EGFR T790M mutant xenografted in NCr nude mouse assessed as tumor growth inhibition at 50 mg/kg, po bid administered for 18 days post 10 days of implantation; assay type: functional, organism-based
Outline: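 NCI-H1975 cells implanted subcutaneously in female NCr nude mice. Ten days later, mice with tumours averaging 189 mm³ (range 152–250) were randomized into groups of 6–8.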

[28] = Toxicity in NCr nude mouse xenografted with human NCI-H1975 cells harboring EGFR T790M mutant assessed as effect on body weight at 50 mg/kg, po bid administered for 18 days post 10 days of implantation in combination with osimertinib at 2.5 mg/kg, po qd; assay type: organism-based; settings: in vivo
[29] = Toxicity in NCr nude mouse xenografted with human NCI-H1975 cells harboring EGFR T790M mutant assessed as effect on body weight at 50 mg/kg, po bid administered for 18 days post 10 days of implantation; assay type: organism-based; settings: in vivo
Outline: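 Female NCr nude mice implanted subcutaneously with NCI-H1975 cells. Ten days after implantation, mice were randomized into groups of 6 to 8 (average tumor volume 189 mm³, range 152 to 250 mm³). They were dosed orally, as single agent or combination, at 50 mpk BID for 18 days. Vehicle was 20% captisol, with vehicle-treated controls.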

Mus musculus [30] = assay: In vivo inhibition of JAK1 in human NCI-H1975 cells harboring EGFR T790M mutant xenografted in NCr nude mouse assessed as reduction of STAT3 phosphorylation at Y705 residue at 50 mg/kg measured after 8 hrs relative to control; assay type: functional; settings: NCI-H1975, 8 h
[31] = target: Cytochrome P450 (isoform not stated) (Homo sapiens, UniProt P04798+P05177+P05181+P08684+P10632+P10635+P11509+P11712+P13584+P20813+P20815+P20853+P24462+P24903+P33260+P33261+P51589+P78329+P98187+Q02928+Q08477+Q16678+Q16696+Q5TCH4+Q6VVX0+Q7Z449+Q8TAV3+Q96SQ9+Q9HB55); assay: Inhibition of human Cytochrome P450; assay type: ADME, protein assay
Outline: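 Inhibition tested against […] at up to 30 µM. IC50 reported.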

NCI-H1975 [32] = settings: Homo sapiens, 50 mg/kg
Mus musculus [33] = organism: Mus musculus; settings: 50 mg/kg
Mus musculus [34] = organism: Mus musculus; settings: 50 mg/kg; remark: listed apart in the source
[35] = Bioavailability in Beagle dog at 20 mg/kg, po; settings: in vivo
[36] = Bioavailability in Han Wistar rat at 10 mg/kg, po; settings: in vivo

Tyrosine-protein kinase JAK2, sequence (O60674 whole entry, the tested form may be a part): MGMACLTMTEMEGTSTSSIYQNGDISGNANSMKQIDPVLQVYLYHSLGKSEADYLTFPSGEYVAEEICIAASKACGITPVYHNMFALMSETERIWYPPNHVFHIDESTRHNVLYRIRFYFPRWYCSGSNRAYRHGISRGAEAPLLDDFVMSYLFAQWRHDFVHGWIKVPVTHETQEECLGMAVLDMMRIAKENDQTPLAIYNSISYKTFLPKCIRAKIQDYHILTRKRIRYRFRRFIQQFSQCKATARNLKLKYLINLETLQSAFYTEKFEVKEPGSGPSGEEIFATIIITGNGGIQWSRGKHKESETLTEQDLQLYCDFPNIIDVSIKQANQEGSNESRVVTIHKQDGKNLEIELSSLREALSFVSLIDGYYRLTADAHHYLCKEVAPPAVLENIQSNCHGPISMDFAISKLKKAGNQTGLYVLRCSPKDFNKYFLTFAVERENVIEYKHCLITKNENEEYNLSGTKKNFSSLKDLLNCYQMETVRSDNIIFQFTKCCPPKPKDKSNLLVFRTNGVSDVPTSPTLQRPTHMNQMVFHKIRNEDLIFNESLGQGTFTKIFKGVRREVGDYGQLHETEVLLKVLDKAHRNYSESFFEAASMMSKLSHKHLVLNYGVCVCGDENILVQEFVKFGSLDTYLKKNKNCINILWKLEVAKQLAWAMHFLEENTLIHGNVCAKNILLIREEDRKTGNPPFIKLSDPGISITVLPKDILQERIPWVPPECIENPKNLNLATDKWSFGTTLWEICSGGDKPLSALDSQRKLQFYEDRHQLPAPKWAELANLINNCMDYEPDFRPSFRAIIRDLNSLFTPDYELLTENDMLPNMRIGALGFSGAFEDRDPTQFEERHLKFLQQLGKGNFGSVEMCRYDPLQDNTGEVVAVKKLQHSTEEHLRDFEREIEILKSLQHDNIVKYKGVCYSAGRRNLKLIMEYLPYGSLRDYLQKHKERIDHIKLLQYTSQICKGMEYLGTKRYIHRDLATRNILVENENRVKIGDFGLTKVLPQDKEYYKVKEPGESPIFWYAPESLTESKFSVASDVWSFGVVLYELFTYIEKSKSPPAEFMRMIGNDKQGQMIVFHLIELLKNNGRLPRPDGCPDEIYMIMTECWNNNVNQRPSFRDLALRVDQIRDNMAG
Voltage-gated inwardly rectifying potassium channel KCNH2, sequence (Q12809 whole entry): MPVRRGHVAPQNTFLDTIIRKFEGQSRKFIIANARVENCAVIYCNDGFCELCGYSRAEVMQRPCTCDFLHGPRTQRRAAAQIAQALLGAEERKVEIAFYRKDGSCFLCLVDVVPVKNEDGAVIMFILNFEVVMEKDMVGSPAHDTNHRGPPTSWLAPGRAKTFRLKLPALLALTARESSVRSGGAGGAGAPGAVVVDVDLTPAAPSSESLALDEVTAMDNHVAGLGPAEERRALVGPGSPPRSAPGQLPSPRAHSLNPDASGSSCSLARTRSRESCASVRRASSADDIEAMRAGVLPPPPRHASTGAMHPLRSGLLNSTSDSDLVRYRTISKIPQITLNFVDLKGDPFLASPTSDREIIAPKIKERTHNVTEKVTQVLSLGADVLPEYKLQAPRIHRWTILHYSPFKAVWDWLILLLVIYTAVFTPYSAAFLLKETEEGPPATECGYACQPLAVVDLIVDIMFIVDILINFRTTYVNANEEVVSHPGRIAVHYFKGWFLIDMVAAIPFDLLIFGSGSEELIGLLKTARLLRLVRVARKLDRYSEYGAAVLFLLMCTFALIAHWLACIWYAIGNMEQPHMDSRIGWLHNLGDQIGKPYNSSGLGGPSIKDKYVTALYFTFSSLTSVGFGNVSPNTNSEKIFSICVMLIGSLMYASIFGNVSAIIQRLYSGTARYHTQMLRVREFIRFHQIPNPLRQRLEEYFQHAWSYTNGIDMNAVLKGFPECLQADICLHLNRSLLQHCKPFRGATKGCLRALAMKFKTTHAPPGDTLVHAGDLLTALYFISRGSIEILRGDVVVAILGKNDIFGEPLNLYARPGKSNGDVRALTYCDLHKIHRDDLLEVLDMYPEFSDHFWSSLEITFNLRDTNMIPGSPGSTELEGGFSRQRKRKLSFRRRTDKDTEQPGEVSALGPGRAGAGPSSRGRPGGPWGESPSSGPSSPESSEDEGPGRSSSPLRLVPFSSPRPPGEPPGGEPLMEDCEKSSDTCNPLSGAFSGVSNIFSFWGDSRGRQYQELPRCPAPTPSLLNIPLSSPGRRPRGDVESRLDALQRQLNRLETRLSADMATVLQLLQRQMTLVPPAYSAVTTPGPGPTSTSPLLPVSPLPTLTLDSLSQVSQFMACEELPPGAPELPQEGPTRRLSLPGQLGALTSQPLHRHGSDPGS
T1 sequence (P23458 whole entry, the tested form may be a part): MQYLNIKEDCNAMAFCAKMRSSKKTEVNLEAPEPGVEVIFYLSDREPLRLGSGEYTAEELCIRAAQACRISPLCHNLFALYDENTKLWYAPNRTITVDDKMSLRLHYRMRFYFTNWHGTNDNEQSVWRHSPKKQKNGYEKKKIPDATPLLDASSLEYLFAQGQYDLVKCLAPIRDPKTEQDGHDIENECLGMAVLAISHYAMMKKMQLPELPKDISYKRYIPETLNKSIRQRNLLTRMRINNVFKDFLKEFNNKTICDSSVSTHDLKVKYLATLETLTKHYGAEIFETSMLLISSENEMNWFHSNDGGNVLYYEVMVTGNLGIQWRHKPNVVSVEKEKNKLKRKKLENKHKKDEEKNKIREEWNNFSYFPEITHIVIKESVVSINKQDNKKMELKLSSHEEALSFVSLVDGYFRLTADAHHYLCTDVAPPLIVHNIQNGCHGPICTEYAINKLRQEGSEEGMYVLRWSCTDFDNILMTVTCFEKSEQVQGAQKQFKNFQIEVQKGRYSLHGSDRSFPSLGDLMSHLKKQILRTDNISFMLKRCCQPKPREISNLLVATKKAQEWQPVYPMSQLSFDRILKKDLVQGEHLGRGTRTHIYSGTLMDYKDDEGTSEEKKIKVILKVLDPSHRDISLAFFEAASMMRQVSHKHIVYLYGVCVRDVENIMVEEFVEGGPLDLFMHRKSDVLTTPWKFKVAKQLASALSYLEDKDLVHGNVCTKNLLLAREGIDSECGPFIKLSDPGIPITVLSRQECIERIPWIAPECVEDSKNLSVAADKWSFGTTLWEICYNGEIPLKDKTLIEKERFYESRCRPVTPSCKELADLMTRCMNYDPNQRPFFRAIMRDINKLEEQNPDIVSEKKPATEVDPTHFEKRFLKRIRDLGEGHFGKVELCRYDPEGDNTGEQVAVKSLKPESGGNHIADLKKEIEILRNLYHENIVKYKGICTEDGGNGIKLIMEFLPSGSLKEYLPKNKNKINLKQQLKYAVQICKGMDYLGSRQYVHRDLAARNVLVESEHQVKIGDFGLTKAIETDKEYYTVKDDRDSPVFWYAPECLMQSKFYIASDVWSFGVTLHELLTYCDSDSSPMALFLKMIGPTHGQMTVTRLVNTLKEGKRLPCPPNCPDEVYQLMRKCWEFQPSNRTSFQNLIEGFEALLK
Vascular endothelial growth factor receptor 3 (Homo sapiens), sequence (P35916 whole entry): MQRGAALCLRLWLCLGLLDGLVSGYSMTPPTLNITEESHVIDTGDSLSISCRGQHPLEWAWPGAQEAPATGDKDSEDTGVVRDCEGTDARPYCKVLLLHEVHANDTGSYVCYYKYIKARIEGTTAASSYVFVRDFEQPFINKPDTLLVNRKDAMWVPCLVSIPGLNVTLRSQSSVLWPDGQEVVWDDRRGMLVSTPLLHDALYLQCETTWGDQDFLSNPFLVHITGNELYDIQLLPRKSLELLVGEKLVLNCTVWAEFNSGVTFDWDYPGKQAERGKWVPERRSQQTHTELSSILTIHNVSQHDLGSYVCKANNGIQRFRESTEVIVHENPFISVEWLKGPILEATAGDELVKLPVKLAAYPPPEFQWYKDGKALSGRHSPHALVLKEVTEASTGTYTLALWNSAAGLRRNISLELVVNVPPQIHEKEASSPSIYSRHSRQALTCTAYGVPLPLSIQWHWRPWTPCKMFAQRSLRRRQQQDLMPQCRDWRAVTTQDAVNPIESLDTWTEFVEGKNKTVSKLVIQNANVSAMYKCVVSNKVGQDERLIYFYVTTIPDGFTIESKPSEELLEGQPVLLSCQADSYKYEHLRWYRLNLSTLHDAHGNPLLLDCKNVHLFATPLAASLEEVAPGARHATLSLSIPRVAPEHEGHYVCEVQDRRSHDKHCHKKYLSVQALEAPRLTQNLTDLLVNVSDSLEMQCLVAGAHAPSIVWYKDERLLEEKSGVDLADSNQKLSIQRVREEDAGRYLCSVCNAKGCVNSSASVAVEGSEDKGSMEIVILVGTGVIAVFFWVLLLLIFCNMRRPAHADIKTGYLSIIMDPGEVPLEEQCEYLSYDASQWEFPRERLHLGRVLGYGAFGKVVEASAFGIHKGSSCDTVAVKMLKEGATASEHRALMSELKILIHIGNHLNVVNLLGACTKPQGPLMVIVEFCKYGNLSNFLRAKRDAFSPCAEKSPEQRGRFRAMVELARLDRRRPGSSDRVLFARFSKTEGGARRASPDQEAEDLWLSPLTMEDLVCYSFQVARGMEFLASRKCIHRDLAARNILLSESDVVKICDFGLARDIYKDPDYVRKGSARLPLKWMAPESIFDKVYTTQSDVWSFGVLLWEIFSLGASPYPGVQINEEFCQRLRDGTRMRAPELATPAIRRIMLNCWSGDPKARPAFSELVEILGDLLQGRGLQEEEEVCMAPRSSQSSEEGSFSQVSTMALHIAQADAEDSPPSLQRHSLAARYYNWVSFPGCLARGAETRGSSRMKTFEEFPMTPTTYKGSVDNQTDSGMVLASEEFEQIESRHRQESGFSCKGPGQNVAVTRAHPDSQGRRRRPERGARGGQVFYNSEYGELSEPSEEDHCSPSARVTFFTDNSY

Q: Which results are given for `Cc1cnc(NC(=O)C2CC2)nc1-c1c[nH]c2c(NC(=O)[C@@H](C)N3CCN(C)CC3)cccc12`?
A: IC50 [1]: 180 nM; IC50 [2]: > 30 µM; Ratio IC50 (Homo sapiens): > 166; solubility [3]: > 930 µM

Q: Which IC50 [1] does the source give for `COc1nn(C)cc1Nc1ncc(C)c(-c2c[nH]c3c(C(=O)Nc4ccc(C)nc4C)cccc23)n1` here?
A: 260 nM

Q: And the IC50 [2]?
A: > 30 µM

Q: And the Ratio IC50 (Homo sapiens)?
A: > 115

Q: What about the solubility [3] of the same compound?
A: 0.1 µM (≈ 0.0483 µg/mL)

Q: Which Ratio IC50 (Homo sapiens) does the source give for `COc1nn(C)cc1Nc1ncc(F)c(-c2c[nH]c3c(NC(=O)[C@@H](C)N4CCN(C)CC4)cccc23)n1` here?
A: 347

Q: And the IC50 [4]?
A: 120 nM

Q: And the IC50 [5]?
A: > 33 µM

Q: For `Cc1cnc(NC(=O)C2CC2)nc1-c1c[nH]c2c(NC(=O)CN3CCOCC3)cccc12`, which IC50 [1] is on record?
A: 2400 nM

Q: What about the IC50 [2] of the same compound?
A: > 30 µM

Q: What about the Ratio IC50 (Homo sapiens) of the same compound?
A: > 12

Q: Which results are given for `COc1nn(C)cc1Nc1nccc(-c2c[nH]c3c(NC(=O)[C@@H](C)N4CCN(C)CC4)cccc23)n1` [GOLIDOCITINIB]?
A: IC50 [1]: 70 nM; IC50 [2]: > 15 µM; Ratio IC50 (Homo sapiens): > 214; solubility [6]: > 1000 µM; solubility [7]: 605 µM (≈ 296 µg/mL); IC50 [4]: 130 nM; IC50 [5]: > 100 µM; logD [8]: 1.7; IC50 [9]: 2800 nM; inhibition [10]: > 75%; CLH [11]: < 1.9 µL/min; CLH [12]: 2 µL/min; CLH [13]: < 1 µL/min; Papp A→B [14]: 7.51 ×10⁻⁶ cm/s; efflux ratio [15]: 2.6; AUC [16]: 1.2 µM·h; AUC [17]: 1.7 µM·h; clearance [18]: 20 mL/min/kg; half-life [19]: 360 min; half-life [20]: 420 min; AUC [21]: 3.1 µM·h; AUC [22]: 5.3 µM·h; half-life [23]: 540 min; half-life [24]: 540 min; Vd [25]: 6.3 L/kg; Vd [26]: 8.7 L/kg; TGI (NCI-H1975 [27]): inactive; Activity [28]: Non-Toxic; Activity [29]: Non-Toxic; inhibition in vivo at 50 mg/kg (Mus musculus [30]): 80%; IC50 [31]: > 30 µM; TGI (NCI-H1975 [32]): Active; inhibition (Mus musculus [33]): Active; inhibition (Mus musculus [34]): Active; bioavailability [35]: 71%; F [36]: 100%

Q: Which IC50 [1] does the source give for `Cc1cnc(Nc2cccnc2C)nc1-c1c[nH]c2c(NC(=O)[C@@H](C)N3CCN(C)CC3)cccc12` here?
A: 130 nM

Q: What about the IC50 [2] of the same compound?
A: > 30 µM

Q: And the Ratio IC50 (Homo sapiens)?
A: > 230

Q: What about the IC50 [4] of the same compound?
A: 180 nM

Q: What about the IC50 [5] of the same compound?
A: > 33 µM

Q: With `Cc1ccc(C(=O)Nc2cccc3c(-c4nc(NC(=O)C5CC5)ncc4C)c[nH]c23)c(C)n1` as the compound, how does the IC50 [1] read?
A: 43 nM

Q: And the IC50 [2]?
A: 2.5 µM

Q: And the Ratio IC50 (Homo sapiens)?
A: 58

Q: And the solubility [3]?
A: 2 µM (≈ 0.881 µg/mL)

Q: What does the source list for `Cc1cnc(NC(=O)C2CC2)nc1-c1c[nH]c2c(NC(=O)C(C)(C)N3CCN(C)CC3)cccc12`?
A: IC50 [1]: 1700 nM; IC50 [2]: > 30 µM; Ratio IC50 (Homo sapiens): > 18; solubility [3]: > 1000 µM

Q: With `Cc1cnc(Nc2cnn(C)c2)nc1-c1c[nH]c2ccccc12` as the compound, how does the IC50 [1] read?
A: 70 nM

Q: What about the IC50 [2] of the same compound?
A: 0.38 µM

Q: What about the Ratio IC50 (Homo sapiens) of the same compound?
A: 5

Q: Which results are given for `COc1nn(C)cc1Nc1ncc(Cl)c(-c2c[nH]c3c(NC(=O)[C@@H](C)N4CCN(C)CC4)cccc23)n1`?
A: Ratio IC50 (Homo sapiens): 257; IC50 [4]: 60 nM; IC50 [5]: 22 µM

Q: With `COc1nn(C)cc1Nc1ncc(Br)c(-c2c[nH]c3c(NC(=O)[C@@H](C)N4CCN(C)CC4)cccc23)n1` as the compound, how does the Ratio IC50 (Homo sapiens) read?
A: 196

Q: And the IC50 [4]?
A: 94 nM

Q: And the IC50 [5]?
A: 15 µM
